In ChEMBL document CHEMBL1148054, “Chemical and bioactive constituents from Zanthoxylum simulans” (J Nat Prod, 1994) one finds Activity and viability data, which are given here for two molecules.

Active and inactive are the calls of the source. The rule behind the calls is not given here.

What all share (format): functional
Experiment [1] has as its system HL-60. Description: Induction of cell differentiation in human HL60 cells assessed as alpha naphthyl esterase activity at 0.0001 uM after 4 days. The procedure, abridged: (§1)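 HL-60 cells in RPMI 1640 with 5% heat-inactivated calf serum at 37° under 5% CO2. Log-phase cells diluted to 1.2×10^5 cells/ml and preincubated 18 h, then samples added in DMSO (final 0.1%, DMSO controls). Cells scored after 4 days.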

Experiment [2] relates to HL-60. Briefly: Induction of cell differentiation in human HL60 cells assessed as alpha naphthyl esterase activity at 0.001 uM after 4 days. The procedure, abridged:
as §1

In experiment [3] the test system is HL-60. Briefly: Induction of cell differentiation in human HL60 cells assessed as alpha naphthyl esterase activity at 0.01 uM after 4 days. The procedure, abridged:
as §1

Experiment [4] relates to HL-60. Briefly: Induction of cell differentiation in human HL60 cells assessed as alpha naphthyl esterase activity at 0.1 uM after 4 days. The procedure, abridged:
as §1

The subject of experiment [5] is HL-60. Briefly: Induction of cell differentiation in human HL60 cells assessed as alpha naphthyl esterase activity at 1 uM after 4 days. The procedure, abridged:
as §1

Experiment [6] has as its system HL-60. Briefly: Induction of terminal cell differentiation in human HL60 cells at 0.0001 uM after 4 days by NBT reduction assay. The gist of the method: (§2)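 Log-phase HL-60 cells (RPMI 1640, 5% heat-inactivated calf serum, 37°, 5% CO2) were diluted to 1.2×10^5 cells/ml, preincubated 18 h, then treated 4 days with samples in DMSO (final 0.1%; DMSO controls). 10^6 cells were mixed 1:1 with fresh PBS holding 2 mg/ml NBT and 5 μg/ml TPA, 1 h at 37°. Formazan-positive cells were counted microscopically as % NBT-positive.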

Experiment [7] relates to HL-60. Briefly: Induction of terminal cell differentiation in human HL60 cells at 0.001 uM after 4 days by NBT reduction assay. The procedure, abridged: as §2
The subject of experiment [8] is HL-60. Briefly: Induction of terminal cell differentiation in human HL60 cells at 0.01 uM after 4 days by NBT reduction assay. The procedure, abridged: as §2
In experiment [9] the test system is HL-60. Description: Induction of terminal cell differentiation in human HL60 cells at 0.1 uM after 4 days by NBT reduction assay. The gist of the method:
as §2

Experiment [10] deals with HL-60. Description: Induction of terminal cell differentiation in human HL60 cells at 1 uM after 4 days by NBT reduction assay. The gist of the method: as §2
For experiment [11], the system named is HL-60. Briefly: Induction of terminal cell differentiation in human HL60 cells assessed as inhibition of [3H]thymidine incorporation at 0.1 uM after 4 days. On the set-up: scale not given: the % may be the effect or the level left. The procedure, abridged: (§3)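 HL-60 cells were kept in RPMI 1640 with 5% heat-inactivated calf serum and penicillin/streptomycin at 37° under 5% CO2. Log-phase cells were diluted to 1.2×10^5 cells/ml and preincubated 18 h. Samples were added in DMSO (final 0.1%; vehicle controls matched) for 4 days. Aliquots then got 0.5 μCi/ml [3H]thymidine for 16 h more, were harvested and scintillation-counted. % incorporation per 10^6 cells = sample DPM / DMSO-control DPM.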
(In general: Dividing cells build labelled thymidine or BrdU into new DNA.)

In experiment [12] the test system is HL-60. Description: Induction of terminal cell differentiation in human HL60 cells assessed as inhibition of [3H]thymidine incorporation at 0.01 uM after 4 days. Also noted: scale not given: the % may be the effect or the level left. The procedure, abridged: as §3
The test system of experiment [13] is HL-60. Description: Induction of terminal cell differentiation in human HL60 cells assessed as inhibition of [3H]thymidine incorporation at 0.001 uM after 4 days. On the set-up: scale not given: the % may be the effect or the level left. The gist of the method:
as §3

Experiment [14] has as its system HL-60. Briefly: Induction of terminal cell differentiation in human HL60 cells assessed as inhibition of [3H]thymidine incorporation at 0.0001 uM after 4 days. On the set-up: scale not given: the % may be the effect or the level left. The procedure, abridged:
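After 4-day sample treatment, 100 μl of HL-60 cells pulsed with 0.5 μCi/ml [3H]thymidine (65 Ci/mmol) for 16 h. Cells harvested and counted by liquid scintillation. Incorporation per 10^6 cells given as sample DPM divided by DMSO-control DPM.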

Experiment [15] concerns HL-60. Briefly: Induction of terminal cell differentiation in human HL60 cells assessed as inhibition of [3H]thymidine incorporation at 1 uM after 4 days. On the set-up: scale not given: the % may be the effect or the level left. The gist of the method:
as §3

In experiment [16] the test system is HL-60. Description: Induction of terminal cell differentiation in human HL60 cells assessed as naphthol AS-D chloroacetate esterase activity at 1 uM after 4 days. The gist of the method:
(§4)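 HL-60 cells were grown in RPMI 1640 with 5% heat-inactivated calf serum at 37°, 5% CO2. They were diluted to 1.2×10^5 cells/ml, preincubated 18 h, then exposed 4 days to DMSO-dissolved samples (final DMSO 0.1%, matched vehicle controls). Specific esterase (naphthol AS-D chloroacetate) was scored cytochemically with a commercial kit as the percentage of differentiated cells.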

Experiment [17] has as its system HL-60. Description: Induction of terminal cell differentiation in human HL60 cells assessed as naphthol AS-D chloroacetate esterase activity at 0.1 uM after 4 days. The gist of the method: as §4
The subject of experiment [18] is HL-60. Description: Induction of terminal cell differentiation in human HL60 cells assessed as naphthol AS-D chloroacetate esterase activity at 0.01 uM after 4 days. The procedure, abridged:
as §4

Experiment [19] relates to HL-60. Description: Induction of terminal cell differentiation in human HL60 cells assessed as naphthol AS-D chloroacetate esterase activity at 0.001 uM after 4 days. The gist of the method:
as §4

The test system of experiment [20] is HL-60. Description: Induction of terminal cell differentiation in human HL60 cells assessed as naphthol AS-D chloroacetate esterase activity at 0.0001 uM after 4 days. The gist of the method:
as §4

Experiment [21] has as its system HL-60. Briefly: Induction of terminal cell differentiation in human HL60 cells assessed as cell viability at 1 uM by trypan blue exclusion method. Particulars: read-out: Activity. The procedure, abridged: (§5)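 HL-60 cells preincubated 18 h at 1.2×10^5 cells/ml, then exposed 4 days to samples in DMSO (final 0.1%). Viability by trypan blue exclusion: viable/(viable+dead)×100. Cell counts also taken after 4 days.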

For experiment [22], the system named is HL-60. Description: Induction of terminal cell differentiation in human HL60 cells assessed as cell viability at 0.1 uM by trypan blue exclusion method. Particulars: read-out: Activity. The gist of the method:
as §5

The test system of experiment [23] is HL-60. Briefly: Induction of terminal cell differentiation in human HL60 cells assessed as cell viability at 0.01 uM by trypan blue exclusion method. The following applies: read-out: Activity. The gist of the method:
as §5

In experiment [24] the test system is HL-60. Briefly: Induction of terminal cell differentiation in human HL60 cells assessed as cell viability at 0.001 uM by trypan blue exclusion method. The following applies: read-out: Activity. The gist of the method: as §5
Experiment [25] deals with HL-60. Description: Induction of terminal cell differentiation in human HL60 cells assessed as cell viability at 0.0001 uM by trypan blue exclusion method. The following applies: read-out: Activity. The procedure, abridged:
as §5

Experiment [26] concerns Platelet. Briefly: Antiplatelet activity against rabbit platelet assessed as inhibition of arachidonic acid-induced platelet aggregation at 100 ug/ml. The following applies: Oryctolagus cuniculus.
The test system of experiment [27] is Platelet. Description: Antiplatelet activity against rabbit platelet assessed as inhibition of collagen-induced platelet aggregation at 100 ug/ml. Particulars: Oryctolagus cuniculus.
Experiment [28] deals with Platelet. Briefly: Antiplatelet activity against rabbit platelet assessed as inhibition of platelet activating factor-induced platelet aggregation at 100 ug/ml. Particulars: Oryctolagus cuniculus.

Turning to `C=C1/C(=C\C=C2/CCC[C@]3(C)[C@@H]([C@H](C)CCCC(C)(C)O)CC[C@@H]23)C[C@@H](O)C[C@@H]1O` [CALCITRIOL], the Activity stood at 2.5% in [1]; 14% in experiment [2]; 68% in [3]; 90.1% in experiment [4]; 95.3% in [5]; 8.8% in [6]. Further, the Activity in experiment [7] worked out at 28.5%; in experiment [8] it was 73.3%; in experiment [9] it was 80%; in [10] it was 90.5%; in experiment [11], 92%; in [12], 58.3%. Also, the Activity was found to be 32.3% in [13]; 6% in [14]; 95.3% in experiment [15]; 2% in [16]; 2% in [17]; 4% in [18]. For the same molecule, the Activity in experiment [19] was 4.6%; in experiment [20] it was 5%. The viability at 1 µM in experiment [21] was 92%. The viability at 0.1 µM in experiment [22] amounted to 95%. In addition, in experiment [23], the viability at 0.01 µM came out at 97%. For the same molecule, the viability at 0.001 µM in experiment [24] amounted to 99%. The viability at 0.0001 µM in experiment [25] was determined as 98%.
Regarding `COc1ccc2c(c1OC)C(CC1(C)C=Cc3c(c4cccc(OC)c4n(C)c3=O)O1)N(C)c1c-2ccc2cc3c(cc12)OCO3` (stereo not drawn), the result in [26], in [27] and in experiment [28] was inactive.
